Data reported in ChEMBL document CHEMBL5653631, “A Potent and Selective ULK1 Inhibitor Suppresses Autophagy and Sensitizes Cancer Cells to Nutrient Stress” (iScience, 2018).

Key:
[1] = target: T1, Aurora kinase C (Homo sapiens) (UniProt Q9UQB9); assay: Inhibition of human recombinant AurC at 500 nM in presence of ATP by radiometric assay relative to control
T1 sequence (whole entry): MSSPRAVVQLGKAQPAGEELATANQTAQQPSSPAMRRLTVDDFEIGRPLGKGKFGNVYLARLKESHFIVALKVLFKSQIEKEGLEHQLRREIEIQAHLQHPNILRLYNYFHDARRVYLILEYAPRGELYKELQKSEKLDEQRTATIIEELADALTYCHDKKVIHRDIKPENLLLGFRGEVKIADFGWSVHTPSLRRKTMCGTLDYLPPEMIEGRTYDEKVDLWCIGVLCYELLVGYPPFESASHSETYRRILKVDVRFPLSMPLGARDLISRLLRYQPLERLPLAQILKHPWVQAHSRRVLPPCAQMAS
In short: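 Part of a radiometric in vitro activity panel of 327 recombinant human kinases. Each kinase was tested in duplicate at one inhibitor concentration. Activity remaining was expressed as a percentage of the vehicle control, and percent inhibition was taken as 100 minus that value.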

[2] = target: T2, Tyrosine-protein kinase TXK (Homo sapiens) (UniProt P42681); assay: Inhibition of human recombinant TXK at 500 nM in presence of ATP by radiometric assay relative to control
T2 sequence (whole entry): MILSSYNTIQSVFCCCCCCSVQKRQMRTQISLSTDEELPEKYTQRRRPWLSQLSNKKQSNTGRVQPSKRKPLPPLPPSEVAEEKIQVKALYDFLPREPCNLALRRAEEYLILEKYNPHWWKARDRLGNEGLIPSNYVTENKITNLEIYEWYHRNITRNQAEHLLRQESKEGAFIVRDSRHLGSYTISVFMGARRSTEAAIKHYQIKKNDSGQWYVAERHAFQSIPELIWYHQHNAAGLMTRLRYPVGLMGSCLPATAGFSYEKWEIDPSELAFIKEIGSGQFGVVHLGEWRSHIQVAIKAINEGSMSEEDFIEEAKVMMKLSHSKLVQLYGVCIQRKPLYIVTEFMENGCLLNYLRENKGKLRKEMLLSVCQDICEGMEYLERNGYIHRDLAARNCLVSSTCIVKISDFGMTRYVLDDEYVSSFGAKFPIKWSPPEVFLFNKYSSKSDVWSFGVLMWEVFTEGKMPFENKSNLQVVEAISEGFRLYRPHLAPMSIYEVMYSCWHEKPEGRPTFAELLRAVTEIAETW

[3] = target: Serine/threonine-protein kinase MRCK alpha (Homo sapiens) (UniProt Q5VT25); assay: Inhibition of human recombinant MRCKa at 500 nM related to control ULK1
Serine/threonine-protein kinase MRCK alpha (Homo sapiens), sequence (Q5VT25 whole entry): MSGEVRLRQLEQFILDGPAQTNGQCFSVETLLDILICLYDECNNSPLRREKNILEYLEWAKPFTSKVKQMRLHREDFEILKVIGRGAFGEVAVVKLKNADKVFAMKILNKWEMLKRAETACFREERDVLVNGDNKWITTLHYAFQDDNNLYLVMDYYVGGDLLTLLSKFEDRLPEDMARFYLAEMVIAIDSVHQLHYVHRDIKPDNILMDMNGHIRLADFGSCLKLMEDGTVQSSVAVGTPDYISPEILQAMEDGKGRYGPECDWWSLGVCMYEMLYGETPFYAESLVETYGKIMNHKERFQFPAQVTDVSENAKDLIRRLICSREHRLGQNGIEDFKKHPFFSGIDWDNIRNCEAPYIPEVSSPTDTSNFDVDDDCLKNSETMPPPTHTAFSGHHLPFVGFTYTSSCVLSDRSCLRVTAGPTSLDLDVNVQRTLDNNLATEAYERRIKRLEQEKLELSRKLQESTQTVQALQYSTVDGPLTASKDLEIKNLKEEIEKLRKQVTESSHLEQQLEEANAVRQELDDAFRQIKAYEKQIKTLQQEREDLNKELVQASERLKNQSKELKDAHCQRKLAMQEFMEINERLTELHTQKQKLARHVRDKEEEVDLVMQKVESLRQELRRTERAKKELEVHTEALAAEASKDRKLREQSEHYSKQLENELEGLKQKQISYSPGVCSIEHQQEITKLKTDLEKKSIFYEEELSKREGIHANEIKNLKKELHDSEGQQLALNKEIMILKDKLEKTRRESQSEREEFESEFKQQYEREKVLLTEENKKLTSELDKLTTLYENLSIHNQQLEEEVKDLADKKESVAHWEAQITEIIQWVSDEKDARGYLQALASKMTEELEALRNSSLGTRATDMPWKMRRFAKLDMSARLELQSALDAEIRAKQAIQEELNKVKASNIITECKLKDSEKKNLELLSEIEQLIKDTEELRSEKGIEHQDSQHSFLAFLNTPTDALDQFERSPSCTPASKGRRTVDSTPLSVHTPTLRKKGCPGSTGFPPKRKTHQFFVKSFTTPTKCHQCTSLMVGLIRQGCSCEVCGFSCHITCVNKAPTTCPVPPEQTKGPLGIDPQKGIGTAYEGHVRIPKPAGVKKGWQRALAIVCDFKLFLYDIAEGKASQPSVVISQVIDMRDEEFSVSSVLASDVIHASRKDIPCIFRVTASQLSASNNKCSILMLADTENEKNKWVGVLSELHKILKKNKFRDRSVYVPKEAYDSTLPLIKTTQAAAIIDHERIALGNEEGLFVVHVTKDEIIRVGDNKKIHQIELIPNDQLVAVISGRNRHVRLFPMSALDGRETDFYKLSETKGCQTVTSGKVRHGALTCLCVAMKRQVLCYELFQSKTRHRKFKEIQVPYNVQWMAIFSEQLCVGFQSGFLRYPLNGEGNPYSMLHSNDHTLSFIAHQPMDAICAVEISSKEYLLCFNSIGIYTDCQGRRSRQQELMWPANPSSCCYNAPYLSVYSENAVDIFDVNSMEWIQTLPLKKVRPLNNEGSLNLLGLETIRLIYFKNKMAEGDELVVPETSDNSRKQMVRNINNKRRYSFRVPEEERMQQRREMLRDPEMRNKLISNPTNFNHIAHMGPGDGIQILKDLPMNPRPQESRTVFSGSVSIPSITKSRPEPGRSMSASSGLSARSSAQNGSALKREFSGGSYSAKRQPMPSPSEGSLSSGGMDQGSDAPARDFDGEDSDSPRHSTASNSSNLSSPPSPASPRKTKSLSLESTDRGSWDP

[4] = target: T3, Rhodopsin kinase GRK1 (Homo sapiens) (UniProt Q15835); assay: Inhibition of human recombinant RHOK at 500 nM related to control ULK1
T3 sequence (whole entry): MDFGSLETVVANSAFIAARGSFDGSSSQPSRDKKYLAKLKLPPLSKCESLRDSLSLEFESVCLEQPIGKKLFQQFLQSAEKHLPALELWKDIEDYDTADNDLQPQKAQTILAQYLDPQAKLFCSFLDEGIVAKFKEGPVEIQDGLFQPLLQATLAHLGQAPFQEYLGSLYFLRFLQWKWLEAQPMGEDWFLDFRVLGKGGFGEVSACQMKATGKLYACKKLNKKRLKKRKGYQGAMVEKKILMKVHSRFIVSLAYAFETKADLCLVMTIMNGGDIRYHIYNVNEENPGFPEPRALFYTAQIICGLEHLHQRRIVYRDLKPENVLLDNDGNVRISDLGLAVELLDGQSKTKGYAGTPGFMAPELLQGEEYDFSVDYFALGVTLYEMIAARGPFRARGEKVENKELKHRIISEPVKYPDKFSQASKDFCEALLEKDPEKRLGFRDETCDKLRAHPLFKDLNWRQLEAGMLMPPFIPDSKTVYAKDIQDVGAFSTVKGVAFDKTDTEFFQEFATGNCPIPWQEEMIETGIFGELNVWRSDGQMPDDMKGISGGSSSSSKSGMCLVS

[5] = target: T4, Ephrin type-A receptor 1 (Homo sapiens) (UniProt P21709); assay: Inhibition of human recombinant EphA1 at 40 nM related to control ULK1
T4 sequence (whole entry): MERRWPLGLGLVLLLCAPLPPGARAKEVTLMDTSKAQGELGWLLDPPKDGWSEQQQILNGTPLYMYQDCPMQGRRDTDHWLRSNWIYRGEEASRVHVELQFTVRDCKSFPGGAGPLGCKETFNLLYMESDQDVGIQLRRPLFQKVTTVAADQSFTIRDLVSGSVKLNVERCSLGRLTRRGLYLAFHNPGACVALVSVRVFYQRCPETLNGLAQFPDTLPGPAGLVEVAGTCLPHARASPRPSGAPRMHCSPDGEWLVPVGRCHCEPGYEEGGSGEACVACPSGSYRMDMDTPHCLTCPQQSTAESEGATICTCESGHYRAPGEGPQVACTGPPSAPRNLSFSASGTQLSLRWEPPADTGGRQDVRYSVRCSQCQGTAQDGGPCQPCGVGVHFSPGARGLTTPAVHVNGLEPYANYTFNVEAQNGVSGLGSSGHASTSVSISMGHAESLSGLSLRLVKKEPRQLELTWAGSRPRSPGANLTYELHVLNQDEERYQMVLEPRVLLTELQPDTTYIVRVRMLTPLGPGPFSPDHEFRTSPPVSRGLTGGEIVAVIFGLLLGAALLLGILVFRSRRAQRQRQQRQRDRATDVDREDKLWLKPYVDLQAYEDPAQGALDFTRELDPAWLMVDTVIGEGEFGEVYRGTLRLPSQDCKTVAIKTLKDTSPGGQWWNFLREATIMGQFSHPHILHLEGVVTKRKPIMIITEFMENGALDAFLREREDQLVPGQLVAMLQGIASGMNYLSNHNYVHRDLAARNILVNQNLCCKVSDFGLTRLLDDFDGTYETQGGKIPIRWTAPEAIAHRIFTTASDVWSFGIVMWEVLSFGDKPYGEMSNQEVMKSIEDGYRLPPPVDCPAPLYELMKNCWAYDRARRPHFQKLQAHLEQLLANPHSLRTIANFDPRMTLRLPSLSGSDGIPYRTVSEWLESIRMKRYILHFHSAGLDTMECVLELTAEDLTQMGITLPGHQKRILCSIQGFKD

inhibition [1]	inhibition [2]	fold change (FC) [3]	fold change (FC) [4]	fold change (FC) [5]	Structure (SMILES)
73%	17%	0.09	0	–	CNC(=O)c1ccccc1Oc1nc(Nc2cc(OC)c(OC)c(OC)c2)ncc1Br
–	–	–	–	0	O=C(N[C@@H](C1CC1)C(F)(F)F)c1cc(-c2cnn3cc(-c4ccc(F)cc4)cnc23)cs1
